Measurements as given in ChEMBL document CHEMBL4689842, “EUbOPEN Chemogenomics Library wave 1” (2021).
Values joined by “and” are separate entries in the source; they are usually repeats but may differ in a detail not shown here. Equal values may be shown once.

Tests used:
Type in all cases: toxicity, cell-based
Conditions in all cases: human, 10 µM, compound concentration 10 uM
HEK-293T [1] = experiment: Multiplex assay against HEK293T;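 on Population Tubulin-Different-Phenotype (%): share of the cells with healthy nuclei that show this phenotype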
How it was run: (§1)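 Imaging took place on a CQ1 microscope at 37°C and 5% CO2 once compound had been added to live cells stained at seeding with Hoechst33342, BioTracker Green Microtubule Cytoskeleton Dye, MitoTracker Red and Annexin V Alexa Fluor 680. CellPathfinder machine-learning gating classed cells as Hoechst high-intensity objects or normal cells, classed normal cells as having healthy, pyknosed or fragmented nuclei, and classed pyknosed cells as mitotic or apoptotic. Tubulin, mitochondrial-mass and membrane-permeability phenotypes are per cents of the healthy-nucleus cells.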

HEK-293T [2] = experiment: Incucyte cell viability with HEK293T; further: filed as whole numbers so only -1 and 0 and 1 occur
U2OS = experiment: Multiplex assay against U2OS; how it was run: as §1

## CCOCCn1cc(C(=O)Nc2ccc(-n3nc(-c4cccnc4)cc3C(F)(F)F)cn2)ccc1=O [BI 1935]
HEK-293T [1]; 12 h, replicate 1
  Population Fragmented Nuclei (%): 15% and 16% and 10%
  Population Healthy Nuclei (%): 27% and 50% and 70%
  Population Hoechst High Intensity Objects (%): 20% and 15% and 10%
  Population Membrane Permeable-Phenotype (%): 6%
  Population Mitotic Cells (%): 30% and 78% and 83%
  Population Normal (%): 80% and 84% and 89%
  Total Cell Count: 285 and 667 and 651
HEK-293T [1]; 12 h, replicate 2
  Population Fragmented Nuclei (%): 3% and 7%
  Population Healthy Nuclei (%): 29% and 84% and 87%
  Population Membrane Permeable-Phenotype (%): 3% and 10% and 2%
  Population Mitotic Cells (%): 71% and 84% and 95%
  Population Normal (%): 91% and 96% and 97%
HEK-293T [1]; 24 h, replicate 1
  Population Fragmented Nuclei (%): 20% and 16% and 10%
  Population Healthy Nuclei (%): 33% and 62% and 81%
  Population Hoechst High Intensity Objects (%): 18% and 14%
  Population Mitotic Cells (%): 29% and 75% and 80%
  Population Normal (%): 81% and 85%
  Total Cell Count: 309 and 632 and 787
HEK-293T [1]; 24 h, replicate 2
  Population Healthy Nuclei (%): 43% and 88% and 71%
  Population Hoechst High Intensity Objects (%): 2% and 4%
  Population Mitotic Cells (%): 53% and 88% and 98%
  Population Normal (%): 97% and 95%
HEK-293T [1]; 48 h, replicate 1
  Population Apoptotic (%): 59%
  Population Fragmented Nuclei (%): 22%
  Population Healthy Nuclei (%): 33%
  Population Hoechst High Intensity Objects (%): 17%
  Population Membrane Permeable-Phenotype (%): 2%
  Population Mitochondria Different-Phenotype (%): 89%
  Population Mitotic Cells (%): 40%
  Population Normal (%): 82%
  Population Pyknosed Nuclei (%): 44%
  Population Tubulin-Different-Phenotype (%): 93%
  Total Cell Count: 341
HEK-293T [1]; 48 h, replicate 2
  Population Apoptotic (%): 33%
  Population Fragmented Nuclei (%): 4%
  Population Healthy Nuclei (%): 61%
  Population Hoechst High Intensity Objects (%): 4%
  Population Membrane Permeable-Phenotype (%): 6%
  Population Mitochondria Different-Phenotype (%): 55%
  Population Mitotic Cells (%): 66%
  Population Normal (%): 95%
  Population Pyknosed Nuclei (%): 33%
  Population Tubulin-Different-Phenotype (%): 79%
  Total Cell Count: 283
HEK-293T [2]; 0 h, replicate number 1, timepoint 0 hours
  Growth Rate: 1
HEK-293T [2]; 6 h, replicate number 1, timepoint 6 hours
  Growth Rate: 0
HEK-293T [2]; 12 h, replicate number 1, timepoint 12 hours
  Growth Rate: 0
HEK-293T [2]; 18 h, replicate number 1, timepoint 18 hours
  Growth Rate: 0
HEK-293T [2]; 24 h, replicate number 1, timepoint 24 hours
  Growth Rate: 0
U2OS; 12 h, replicate 1
  Population Apoptotic (%): 22% and 50% and 42%
  Population Healthy Nuclei (%): 82% and 63% and 91%
  Population Hoechst High Intensity Objects (%): 4% and 8% and 3%
  Population Mitotic Cells (%): 77% and 50% and 57%
  Population Normal (%): 95% and 91% and 96%
  Total Cell Count: 162 and 131 and 216
U2OS; 12 h, replicate 2
  Population Apoptotic (%): 28% and 47% and 16%
  Population Fragmented Nuclei (%): 5% and 8% and 12%
  Population Healthy Nuclei (%): 77% and 65%
  Population Hoechst High Intensity Objects (%): 10% and 7% and 9%
  Population Mitochondria Different-Phenotype (%): 22% and 47% and 19%
  Population Mitotic Cells (%): 71% and 52% and 83%
  Population Normal (%): 89% and 92% and 90%
  Total Cell Count: 89 and 79 and 129
U2OS; 24 h, replicate 1
  Population Apoptotic (%): 42% and 33% and 27%
  Population Healthy Nuclei (%): 62% and 86% and 91%
  Population Hoechst High Intensity Objects (%): 6% and 3%
  Population Mitochondria Different-Phenotype (%): 51% and 17% and 20%
  Population Mitotic Cells (%): 57% and 66% and 72%
  Population Normal (%): 93% and 96%
  Total Cell Count: 147 and 211 and 291
U2OS; 24 h, replicate 2
  Population Apoptotic (%): 46% and 40% and 66%
  Population Fragmented Nuclei (%): 3% and 9%
  Population Healthy Nuclei (%): 82% and 66%
  Population Hoechst High Intensity Objects (%): 7% and 8%
  Population Mitochondria Different-Phenotype (%): 27% and 50%
  Population Mitotic Cells (%): 53% and 60% and 33%
  Population Normal (%): 92% and 91%
  Population Tubulin-Different-Phenotype (%): 27% and 44% and 22%
  Total Cell Count: 101 and 92 and 149
U2OS; 48 h, replicate 1
  Population Apoptotic (%): 51%
